Results: ChEMBL document CHEMBL1144047, “Design and synthesis of diketopiperazine and acyclic analogs related to the caprazamycins and liposidomycins as potential antibacterial agents” (2008)
Converted amounts (≈) assume the structure as drawn.

How the values were obtained:
Assay type in all cases: functional
Staphylococcus aureus [1] = experiment: Antibacterial activity against Staphylococcus aureus Smith after 18 hrs by serial agar dilution method
Method in brief: (§1)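 MIC determined by serial agar dilution on plain Mueller–Hinton agar; read after 18 h incubation at 37 °C.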

[2] = system: Mycobacterium tuberculosis; experiment: Antibacterial activity against Mycobacterium tuberculosis H37Rv at 6.25 ug/ml by microplate Alamar blue assay
Method in brief: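 M. tuberculosis H37Rv (ATCC 27294) grown in BACTEC 12B medium; microplate Alamar blue assay; growth inhibition rate recorded at 6.25 µg/mL.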

Micrococcus luteus [3] = experiment: Antibacterial activity against Micrococcus luteus PCI1001 after 18 hrs by serial agar dilution method; details: PCI1001, 18 h; method in brief: as §1
Micrococcus luteus [4] = experiment: Antibacterial activity against Micrococcus luteus FDA16 after 18 hrs by serial agar dilution method; method in brief: as §1
Bacillus subtilis = experiment: Antibacterial activity against Bacillus subtilis NRRLB-558 after 18 hrs by serial agar dilution method; method in brief: as §1
Corynebacterium bovis = experiment: Antibacterial activity against Corynebacterium bovis 1810 after 18 hrs by serial agar dilution method; method in brief: as §1
Enterococcus faecalis = experiment: Antibacterial activity against Enterococcus faecalis NCTC-12201 after 18 hrs by serial agar dilution method
Method in brief: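 MIC by serial agar dilution on Mueller–Hinton agar supplemented with 5% sheep blood; plates incubated 18 hours at 37 °C under 5% CO₂ before reading.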

[5] = system: Mycolicibacterium smegmatis; experiment: Antibacterial activity against Mycobacterium smegmatis ATCC607 after 42 hrs by serial agar dilution method
Method in brief: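 Serial agar dilution MIC using Mueller–Hinton agar containing 5% glycerol; growth read after 42 h at 37 °C.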

Staphylococcus aureus [6] = experiment: Antibacterial activity against MDR-Staphylococcus aureus MS9610 after 18 hrs by serial agar dilution method
Method in brief: (§2)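 MIC by serial agar dilution on Mueller–Hinton agar (no supplement for staphylococci); plates read after 18 h incubation at 37 °C.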

Staphylococcus aureus [7] = experiment: Antibacterial activity against methicillin-resistant Staphylococcus aureus 5 after 18 hrs by serial agar dilution method; method in brief: as §2

SMILES: NC[C@H]1O[C@@H](O[C@H]([C@H]2O[C@@H](n3ccc(=O)[nH]c3=O)[C@H](O)[C@@H]2O)[C@@H]2NC(=O)[C@@H](COC(=O)c3ccc(-c4ccccc4)cc3)NC2=O)[C@H](O)[C@@H]1O
- MIC (Staphylococcus aureus [1]): > 100 µg/mL
- inhibition at 6.25 µg/mL [2]: 29%
- MIC (Micrococcus luteus [3]): > 100 µg/mL
- MIC (Micrococcus luteus [4]): > 100 µg/mL
- MIC (Bacillus subtilis): > 100 µg/mL
- MIC (Corynebacterium bovis): > 100 µg/mL
- MIC (Enterococcus faecalis): > 100 µg/mL
- MIC [5]: > 100 µg/mL
- MIC (Staphylococcus aureus [6]): > 100 µg/mL

SMILES: CCCCCCCCCCCCCCCC(=O)OC[C@H](NC(=O)[C@@H](N)[C@H](O[C@@H]1O[C@H](CN)[C@@H](O)[C@H]1O)[C@H]1O[C@@H](n2ccc(=O)[nH]c2=O)[C@H](O)[C@@H]1O)C(=O)O
- MIC (Staphylococcus aureus [1]): 25 µg/mL (≈ 32.3 µM)
- inhibition at 6.25 µg/mL [2]: 51%
- MIC (Micrococcus luteus [3]): 25 µg/mL (≈ 32.3 µM)
- MIC (Staphylococcus aureus [7]): 50 µg/mL (≈ 64.6 µM)
- MIC (Micrococcus luteus [4]): 50 µg/mL (≈ 64.6 µM)
- MIC (Bacillus subtilis): 25 µg/mL (≈ 32.3 µM)
- MIC (Corynebacterium bovis): 12.5 µg/mL (≈ 16.2 µM)
- MIC (Enterococcus faecalis): 50 µg/mL (≈ 64.6 µM)
- MIC [5]: 100 µg/mL (≈ 129 µM)
- MIC (Staphylococcus aureus [6]): 50 µg/mL (≈ 64.6 µM)

SMILES: NC[C@H]1O[C@@H](O[C@H]([C@H]2O[C@@H](n3ccc(=O)[nH]c3=O)[C@H](O)[C@@H]2O)[C@H](N)C(=O)N[C@H](COC(=O)c2ccc(-c3ccccc3)cc2)C(=O)O)[C@H](O)[C@@H]1O
- MIC (Staphylococcus aureus [1]): > 100 µg/mL
- inhibition at 6.25 µg/mL [2]: 27%
- MIC (Micrococcus luteus [3]): > 100 µg/mL
- MIC (Micrococcus luteus [4]): > 100 µg/mL
- MIC (Bacillus subtilis): > 100 µg/mL
- MIC (Corynebacterium bovis): > 100 µg/mL
- MIC (Enterococcus faecalis): > 100 µg/mL
- MIC [5]: 100 µg/mL (≈ 140 µM)
- MIC (Staphylococcus aureus [6]): > 100 µg/mL

SMILES: CCCCCCCCCCCCCCCC(=O)OC[C@@H](NC(=O)[C@@H](N)[C@H](O[C@@H]1O[C@H](CN)[C@@H](O)[C@H]1O)[C@H]1O[C@@H](n2ccc(=O)[nH]c2=O)[C@H](O)[C@@H]1O)C(=O)O
- MIC (Staphylococcus aureus [1]): 25 µg/mL (≈ 32.3 µM)
- inhibition at 6.25 µg/mL [2]: 59%
- MIC (Micrococcus luteus [3]): 12.5 µg/mL (≈ 16.2 µM)
- MIC (Staphylococcus aureus [7]): 50 µg/mL (≈ 64.6 µM)
- MIC (Micrococcus luteus [4]): 50 µg/mL (≈ 64.6 µM)
- MIC (Bacillus subtilis): 25 µg/mL (≈ 32.3 µM)
- MIC (Corynebacterium bovis): 12.5 µg/mL (≈ 16.2 µM)
- MIC (Enterococcus faecalis): 50 µg/mL (≈ 64.6 µM)
- MIC [5]: 50 µg/mL (≈ 64.6 µM)
- MIC (Staphylococcus aureus [6]): 50 µg/mL (≈ 64.6 µM)

SMILES: NC[C@H]1O[C@@H](O[C@H]([C@H]2O[C@@H](n3ccc(=O)[nH]c3=O)[C@H](O)[C@@H]2O)[C@H](N)C(=O)N[C@@H](COC(=O)c2ccc(-c3ccccc3)cc2)C(=O)O)[C@H](O)[C@@H]1O
- MIC (Staphylococcus aureus [1]): > 100 µg/mL
- inhibition at 6.25 µg/mL [2]: 52%
- MIC (Micrococcus luteus [3]): 50 µg/mL (≈ 69.9 µM)
- MIC (Micrococcus luteus [4]): > 100 µg/mL
- MIC (Bacillus subtilis): > 100 µg/mL
- MIC (Corynebacterium bovis): 100 µg/mL (≈ 140 µM)
- MIC (Enterococcus faecalis): > 100 µg/mL
- MIC [5]: 100 µg/mL (≈ 140 µM)
- MIC (Staphylococcus aureus [6]): > 100 µg/mL

SMILES: CCCCCCCCCCCCCCCC(=O)OC[C@@H]1NC(=O)[C@H]([C@H](O[C@@H]2O[C@H](CN)[C@@H](O)[C@H]2O)[C@H]2O[C@@H](n3ccc(=O)[nH]c3=O)[C@H](O)[C@@H]2O)NC1=O
- MIC (Staphylococcus aureus [1]): 25 µg/mL (≈ 33.1 µM)
- inhibition at 6.25 µg/mL [2]: 35%
- MIC (Micrococcus luteus [3]): 50 µg/mL (≈ 66.1 µM)
- MIC (Staphylococcus aureus [7]): 100 µg/mL (≈ 132 µM)
- MIC (Micrococcus luteus [4]): 25 µg/mL (≈ 33.1 µM)
- MIC (Bacillus subtilis): 25 µg/mL (≈ 33.1 µM)
- MIC (Corynebacterium bovis): 50 µg/mL (≈ 66.1 µM)
- MIC (Enterococcus faecalis): 100 µg/mL (≈ 132 µM)
- MIC [5]: 100 µg/mL (≈ 132 µM)
- MIC (Staphylococcus aureus [6]): 100 µg/mL (≈ 132 µM)

SMILES: NC[C@H]1O[C@@H](O[C@H]([C@H]2O[C@@H](n3ccc(=O)[nH]c3=O)[C@H](O)[C@@H]2O)[C@H](N)C(=O)N[C@@H](CO)C(=O)O)[C@H](O)[C@@H]1O
- MIC (Staphylococcus aureus [1]): > 100 µg/mL
- MIC (Micrococcus luteus [3]): > 100 µg/mL
- MIC (Micrococcus luteus [4]): > 100 µg/mL
- MIC (Bacillus subtilis): > 100 µg/mL
- MIC (Corynebacterium bovis): > 100 µg/mL
- MIC (Enterococcus faecalis): > 100 µg/mL
- MIC [5]: 100 µg/mL (≈ 187 µM)
- MIC (Staphylococcus aureus [6]): > 100 µg/mL

SMILES: NC[C@H]1O[C@@H](O[C@H]([C@H]2O[C@@H](n3ccc(=O)[nH]c3=O)[C@H](O)[C@@H]2O)[C@@H]2NC(=O)[C@H](COC(=O)c3ccc(-c4ccccc4)cc3)NC2=O)[C@H](O)[C@@H]1O
- MIC (Staphylococcus aureus [1]): > 100 µg/mL
- inhibition at 6.25 µg/mL [2]: 48%
- MIC (Micrococcus luteus [3]): 100 µg/mL (≈ 143 µM)
- MIC (Micrococcus luteus [4]): > 100 µg/mL
- MIC (Bacillus subtilis): > 100 µg/mL
- MIC (Corynebacterium bovis): > 100 µg/mL
- MIC (Enterococcus faecalis): > 100 µg/mL
- MIC [5]: 100 µg/mL (≈ 143 µM)
- MIC (Staphylococcus aureus [6]): > 100 µg/mL
